Test results taken from ChEMBL document CHEMBL1821603, “Bivalent bendamustine and melphalan derivatives as anticancer agents” (Eur J Med Chem, 2011).
Calls of active or inactive are those of the source. The calls are words filed in the database; no cut-off is given here.

Assays:
[1] = Half life in PBS buffer at pH 7.4; format: physicochemical
MCF7 [2] = test: Cytostatic effect against human MCF7 cells at 5 uM after 72 hrs by crystal violet staining relative to uncreate control; format: functional, cell-based
In short: (§1)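 MCF-7 or MDA-MB-231 cells (ATCC) in DMEM high glucose with 5% FCS, seeded at 7500 cells/mL and grown 3 days at 37 °C, 5% CO2. Compound was added from a DMF or methanol stock and incubated 72 h. Cells were glutardialdehyde-fixed and stained with crystal violet, and the dye was extracted with 70% ethanol for OD 578 nm. T/Ccorr = (T−C0)/(C−C0)×100, where C0 is the OD before treatment. Run 3 times.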

MDA-MB-231 = test: Antiproliferative activity against human MDA-MB-231 cells after 72 hrs by crystal violet staining; format: functional, cell-based; in short: as §1
MCF7 [3] = test: Cytotoxicity against human MCF7 cells at 1 uM after 72 hrs by crystal violet staining; format: functional, cell-based
In short: (§2)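 MCF-7 cells in DMEM high glucose with 5% FCS were seeded at 7500 cells/mL and grown 3 days at 37 °C, 5% CO2. Then exposed 72 h to compound added from a DMF or methanol stock. Biomass was read by crystal violet staining of glutardialdehyde-fixed cells, with 70% ethanol extraction and OD at 578 nm, against untreated control and pre-treatment OD. Three runs per substance.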

MCF7 [4] = test: Cytotoxicity against human MCF7 cells at 10 uM after 72 hrs by crystal violet staining; format: functional, cell-based; in short: as §2
MCF7 [5] = test: Cytotoxicity against human MCF7 cells at 5 uM after 72 hrs by crystal violet staining; format: functional, cell-based; in short: as §2
MCF7 [6] = test: Cytostatic effect against human MCF7 cells at 10 uM after 72 hrs by crystal violet staining relative to uncreate control; format: functional; in short: as §1

Cn1c(CCCC(=O)OCCN2C(=O)C=CC2=O)nc2cc(N(CCCl)CCCl)ccc21
half-life [1]: 10 h | Activity (MCF7 [2]): Active | Activity (MDA-MB-231): Active

Cn1c(CCCC(=O)O)nc2cc(N(CCCl)CCCl)ccc21
Activity (MCF7 [3]): inactive | Activity (MCF7 [4]): inactive | Activity (MCF7 [5]): inactive | Activity (MDA-MB-231): Active

N[C@@H](Cc1ccc(N(CCCl)CCCl)cc1)C(=O)O [MELPHALAN]
Activity (MDA-MB-231): Active | T/C (MCF7 [6]): 20%

CC(C)(C)OC(=O)N[C@@H](Cc1ccc(N(CCCl)CCCl)cc1)C(=O)OCCN1C(=O)C=CC1=O
Activity (MDA-MB-231): Active
